In test [1] the target is T1, Nociceptin receptor (Homo sapiens, UniProt P41146). Put plainly: Displacement of [125I][Tyr14]nociceptin FQ from human cloned nociceptin receptor expressed in CHO cells. In kind it is cell-based. Summed up: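 Competition binding on CHO cell membranes expressing cloned human nociceptin receptor, radioligand [125I][Tyr14]nociceptin FQ; Ki determined from dose–response curves.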

In a further test the target is Mu-type opioid receptor (Homo sapiens, UniProt P35372). Put plainly: Displacement of [3H]diprenorphine from human mu opioid receptor expressed in CHO cells. In kind it is cell-based. Summed up: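 CHO cell membranes expressing human opioid receptor; [3H]-diprenorphine as radioligand; Ki determined from dose–response curves.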
Sequence of Mu-type opioid receptor (P35372 whole entry): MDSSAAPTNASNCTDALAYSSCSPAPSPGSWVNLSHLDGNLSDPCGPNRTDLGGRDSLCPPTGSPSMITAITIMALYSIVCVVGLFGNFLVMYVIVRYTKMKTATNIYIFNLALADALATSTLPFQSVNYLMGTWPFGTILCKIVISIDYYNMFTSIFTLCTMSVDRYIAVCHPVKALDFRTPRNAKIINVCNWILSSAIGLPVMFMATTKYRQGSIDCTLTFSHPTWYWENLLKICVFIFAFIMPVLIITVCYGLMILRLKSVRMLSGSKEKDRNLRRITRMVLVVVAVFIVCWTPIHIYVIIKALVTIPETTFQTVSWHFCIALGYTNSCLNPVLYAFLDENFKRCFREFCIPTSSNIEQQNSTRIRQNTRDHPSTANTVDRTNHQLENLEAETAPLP
For test [2], the species on record is Homo sapiens. Put plainly: Selectivity for human cloned nociceptin receptor over human mu opioid receptor.
Test [3] is filed under the species Homo sapiens. Put plainly: Selectivity for human cloned nociceptin receptor over human delta opioid receptor.
Test [4] is filed under the species Homo sapiens. Put plainly: Selectivity for human cloned nociceptin receptor over human kappa opioid receptor.
In test [5] the target is T1, Nociceptin receptor. Put plainly: Agonist activity at human cloned nociceptin receptor expressed in CHO cells assessed as stimulation of [35S]GTPgammaS binding. The class given is functional, cell-based. Summed up:
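Membranes from cells transfected with nociceptin receptor; agonism measured as enhancement of [35S]GTPγS binding in presence of GDP; EC50 derived.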

In test [6] the target is T1, Nociceptin receptor. Put plainly: Agonist activity at human cloned nociceptin receptor expressed in CHO cells assessed as stimulation of [35S]GTPgammaS binding at 5.5 uM. In kind it is functional, cell-based.
In test [7] the test system is Cavia porcellus. Put plainly: Antitussive activity in guinea pig assessed as suppression of capsaicin-induced cough at 0.3 mg/kg, po. The class given is functional.
Test [8] concerns the target T1, Nociceptin receptor. Put plainly: Agonist activity at human cloned nociceptin receptor expressed in CHO cells assessed as stimulation of [35S]GTPgammaS binding at 10 uM. The class given is functional, cell-based.
Test [9] is filed under the species Cavia porcellus. Put plainly: Antitussive activity in guinea pig assessed as suppression of capsaicin-induced cough after 2 hrs. In kind it is functional. Put shortly:
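Guinea pig capsaicin-induced cough model; oral dosing; cough suppression read 2 h after dosing relative to placebo; ED50 derived.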

T1 sequence (P41146 whole entry): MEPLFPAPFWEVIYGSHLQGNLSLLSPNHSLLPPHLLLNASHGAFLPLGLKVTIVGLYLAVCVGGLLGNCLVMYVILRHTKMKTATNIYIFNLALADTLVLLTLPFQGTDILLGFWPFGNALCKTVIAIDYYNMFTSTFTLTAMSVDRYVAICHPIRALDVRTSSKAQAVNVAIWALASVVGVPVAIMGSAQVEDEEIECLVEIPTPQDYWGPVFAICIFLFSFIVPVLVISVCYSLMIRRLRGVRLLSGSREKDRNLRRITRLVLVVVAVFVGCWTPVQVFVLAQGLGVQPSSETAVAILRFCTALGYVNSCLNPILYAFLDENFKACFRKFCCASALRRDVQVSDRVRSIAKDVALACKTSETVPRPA

In the case of `Clc1ccccc1C(c1ccccc1Cl)N1[C@@H]2CC[C@H]1C[C@](CN1CCCC1)(c1ccccc1)C2`, the Ki turned out to be 70 nM at Nociceptin receptor [1] and 4170 nM on Mu-type opioid receptor.

In turn, `O=C1CCCN1C[C@@]1(Cc2ccccc2)C[C@H]2CC[C@@H](C1)N2C(c1ccccc1Cl)c1ccccc1Cl` showed an inhibitory constant (Ki) at Nociceptin receptor [1] of 336 nM.

Turning to `CC(=O)NC[C@@]1(c2ncccc2CN2CCCCC2)C[C@H]2CC[C@@H](C1)N2C(c1ccccc1Cl)c1ccccc1Cl`, the results for the Ki at Nociceptin receptor [1] and on Mu-type opioid receptor were 670 nM and 758 nM, respectively.

As to `NC[C@@]1(Cc2ccccc2)C[C@H]2CC[C@@H](C1)N2C(c1ccccc1Cl)c1ccccc1Cl`, the Ki on Nociceptin receptor [1] came to 11 nM; at Mu-type opioid receptor, 1340 nM. Also, the fold change (FC) in the test listed under Homo sapiens [2] was determined as 121; in the test filed under Homo sapiens [3] it was 300; in the test filed under Homo sapiens [4], 33.

With `NC[C@@]1(c2ncccc2CN2CCCCC2)C[C@H]2CC[C@@H](C1)N2C(c1ccccc1Cl)c1ccccc1Cl`, the affinity on Nociceptin receptor [1] corresponds to a Ki of 245 nM. This counts as sub-micromolar.

For `Cc1cccnc1[C@]1(CN)C[C@H]2CC[C@@H](C1)N2C(c1ccccc1Cl)c1ccccc1Cl`, the affinity at Nociceptin receptor [1], expressed as Ki, was 50 nM.

Consider `Fc1ccc2c(c1)[C@]1(CN2)C[C@H]2CC[C@@H](C1)N2C(c1ccccc1Cl)c1ccccc1Cl`, for which the Ki worked out at 39 nM at Nociceptin receptor [1] and 1710 nM on Mu-type opioid receptor.

With `Clc1ccccc1C(c1ccccc1Cl)N1[C@@H]2CC[C@H]1C[C@@]1(CNc3ccccc31)C2`, the Ki was 50 nM on Nociceptin receptor [1] and 1200 nM at Mu-type opioid receptor.

`CC(=O)NC[C@@]1(c2ccc(Br)cn2)C[C@H]2CC[C@@H](C1)N2C(c1ccccc1Cl)c1ccccc1Cl`: the Ki at Nociceptin receptor [1] turned out to be 27 nM; at Mu-type opioid receptor, 752 nM.

In the case of `NC[C@@]1(c2cccnc2)C[C@H]2CC[C@@H](C1)N2C(c1ccccc1Cl)c1ccccc1Cl`, at Nociceptin receptor [1], the affinity, expressed as Ki, was 82 nM.

In turn, `NC[C@@]1(C2CCCCN2)C[C@H]2CC[C@@H](C1)N2C(c1ccccc1Cl)c1ccccc1Cl` (stereo not given in full) had a Ki at Nociceptin receptor [1] of 17 nM.

Turning to `CC(=O)NC[C@@]1(c2cccc(F)n2)C[C@H]2CC[C@@H](C1)N2C(c1ccccc1Cl)c1ccccc1Cl`, the Ki at Nociceptin receptor [1] came to 24 nM; at Mu-type opioid receptor, 1280 nM.

As to `CN(C)C[C@@]1(c2ccccc2)C[C@H]2CC[C@@H](C1)N2C(c1ccccc1Cl)c1ccccc1Cl`, the inhibition constant (Ki) was 17 nM on Nociceptin receptor [1] and 1490 nM at Mu-type opioid receptor. For the same molecule, the results for the fold change (FC) in the test filed under Homo sapiens [3] and in the test filed under Homo sapiens [4] were 300 and 31, respectively. At Nociceptin receptor [5], the concentration for a half-maximal effect (EC50) turned out to be 483 nM. In addition, the Activity is 104% at Nociceptin receptor [6] and 36% in the test on Cavia porcellus [7].

In the case of `NC[C@@]1(Cc2ccc(F)cc2)C[C@H]2CC[C@@H](C1)N2C(c1ccccc1Cl)c1ccccc1Cl`, the Ki at Nociceptin receptor [1] was 34 nM; at Mu-type opioid receptor it was 1410 nM. In addition, the EC50 on Nociceptin receptor [5] is 124 nM. Further, the Activity on Nociceptin receptor [6] came to 87%.

Regarding `CC(=O)NC[C@@]1(c2ccccc2)C[C@H]2CC[C@@H](C1)N2C(c1ccccc1Cl)c1ccccc1Cl`, the Ki was found to be 20 nM on Nociceptin receptor [1] and 777 nM at Mu-type opioid receptor. Further, the fold change (FC) is 300 in the test filed under Homo sapiens [3] and 32 in the test filed under Homo sapiens [4]. Moreover, the EC50 at Nociceptin receptor [5] was determined as 269 nM. Moreover, the Activity at Nociceptin receptor [8] worked out at 122%. In the test listed under Cavia porcellus [9], the 50% effective dose (ED50) stood at 0.19 mg/kg.

For `COC(=O)NC[C@@]1(c2ccccc2)C[C@H]2CC[C@@H](C1)N2C(c1ccccc1Cl)c1ccccc1Cl`, the inhibitory constant (Ki) on Nociceptin receptor [1] amounted to 20 nM; on Mu-type opioid receptor it was 905 nM.

`CC(=O)NC[C@@]1(c2ccc(N3CCCCC3)cn2)C[C@H]2CC[C@@H](C1)N2C(c1ccccc1Cl)c1ccccc1Cl` gave a Ki at Nociceptin receptor [1] of 99 nM. That is a double-digit nanomolar value.

Molecule `CC(=O)NC[C@@]1(c2ncccc2C)C[C@H]2CC[C@@H](C1)N2C(c1ccccc1Cl)c1ccccc1Cl` had a Ki on Nociceptin receptor [1] of 173 nM.

In the case of `CCNC[C@@]1(c2ccccn2)C[C@H]2CC[C@@H](C1)N2C(c1ccccc1Cl)c1ccccc1Cl`, the values for the Ki on Nociceptin receptor [1] and at Mu-type opioid receptor were 6 nM and 743 nM, respectively. In the test filed under Homo sapiens [2], this molecule displayed a fold change (FC) of 75.

`CC(=O)NC[C@@]1(c2ccccn2)C[C@H]2CC[C@@H](C1)N2C(c1ccccc1Cl)c1ccccc1Cl`: the results for the Ki at Nociceptin receptor [1] and at Mu-type opioid receptor were 5 nM and 374 nM, respectively. Further, the fold change (FC) in the test filed under Homo sapiens [2] turned out to be 75.

Regarding `COc1cccc([C@]2(CN)C[C@H]3CC[C@@H](C2)N3C(c2ccccc2Cl)c2ccccc2Cl)n1`, the Ki on Nociceptin receptor [1] was 11 nM; at Mu-type opioid receptor, 123 nM. The fold change (FC) in the test listed under Homo sapiens [3] amounted to 300; in the test listed under Homo sapiens [4], 36.

`CCNC[C@@]1(c2cccc(OC)n2)C[C@H]2CC[C@@H](C1)N2C(c1ccccc1Cl)c1ccccc1Cl`: the results for the Ki at Nociceptin receptor [1] and at Mu-type opioid receptor were 20 nM and 442 nM, respectively.

For `NC[C@@]1(c2ccccc2)C[C@H]2CC[C@@H](C1)N2C(c1ccccc1Cl)c1ccccc1Cl`, the Ki at Nociceptin receptor [1] amounted to 6 nM; on Mu-type opioid receptor it was 674 nM. Further, the fold change (FC) in the test filed under Homo sapiens [2] is 112; in the test filed under Homo sapiens [3] it was 300; in the test listed under Homo sapiens [4] it was 30.

On to `CN(C)C[C@@]1(Cc2ccccc2)C[C@H]2CC[C@@H](C1)N2C(c1ccccc1Cl)c1ccccc1Cl`, for which the affinity at Nociceptin receptor [1], expressed as Ki, was 55 nM.

As to `CCNC[C@]1(Cc2ccccc2)C[C@H]2CC[C@@H](C1)N2C(c1ccccc1Cl)c1ccccc1Cl`, the Ki at Nociceptin receptor [1] amounted to 39 nM. The Ki values of the last two molecules are within 1.5-fold of each other.

`CC(=O)N(C)C[C@@]1(c2ccccc2)C[C@H]2CC[C@@H](C1)N2C(c1ccccc1Cl)c1ccccc1Cl`: the Ki on Nociceptin receptor [1] turned out to be 210 nM; on Mu-type opioid receptor, 2620 nM. Moreover, in the test listed under Homo sapiens [2], the fold change (FC) was 13.

Consider `CC(=O)NC[C@@]1(Cc2ccccc2)C[C@H]2CC[C@@H](C1)N2C(c1ccccc1Cl)c1ccccc1Cl`, for which the Ki was determined as 12 nM on Nociceptin receptor [1] and 458 nM on Mu-type opioid receptor. Also, the figures for the fold change (FC) in the test filed under Homo sapiens [3] and in the test listed under Homo sapiens [4] were 300 and 34, respectively.

Consider `CC(=O)NC[C@@]1(c2ccc(F)cc2)C[C@H]2CC[C@@H](C1)N2C(c1ccccc1Cl)c1ccccc1Cl`, for which the inhibition constant Ki on Nociceptin receptor [1] was determined as 31 nM; on Mu-type opioid receptor, 2110 nM. Besides, the fold change (FC) in the test listed under Homo sapiens [2] stood at 68.

`COc1cccc([C@]2(CNC(C)=O)C[C@H]3CC[C@@H](C2)N3C(c2ccccc2Cl)c2ccccc2Cl)n1`: the values for the inhibition constant (Ki) on Nociceptin receptor [1] and at Mu-type opioid receptor were 4 nM and 251 nM, respectively.

With `CN(C)C[C@@]1(c2cccc(F)n2)C[C@H]2CC[C@@H](C1)N2C(c1ccccc1Cl)c1ccccc1Cl`, the Ki at Nociceptin receptor [1] came out at 104 nM; on Mu-type opioid receptor it was 3980 nM.

At Nociceptin receptor [1], `CC(=O)NC[C@@]1(c2cccnc2)C[C@H]2CC[C@@H](C1)N2C(c1ccccc1Cl)c1ccccc1Cl` had a Ki of 35 nM.

For `NC[C@@]1(c2ccccn2)C[C@H]2CC[C@@H](C1)N2C(c1ccccc1Cl)c1ccccc1Cl`, the Ki on Nociceptin receptor [1] was 7 nM; at Mu-type opioid receptor, 617 nM. Moreover, the results for the fold change (FC) in the test filed under Homo sapiens [2], in the test filed under Homo sapiens [3] and in the test listed under Homo sapiens [4] were 75, 300 and 35, respectively.

Consider `CNC[C@@]1(c2ccccc2)C[C@H]2CC[C@@H](C1)N2C(c1ccccc1Cl)c1ccccc1Cl`, for which the inhibition constant (Ki) on Nociceptin receptor [1] was 10 nM; on Mu-type opioid receptor, 566 nM.

For the molecule `CC(=O)NC[C@@]1(Cc2ccc(F)cc2)C[C@H]2CC[C@@H](C1)N2C(c1ccccc1Cl)c1ccccc1Cl`, the results for the inhibitory constant (Ki) on Nociceptin receptor [1] and on Mu-type opioid receptor were 15 nM and 782 nM, respectively. In addition, the EC50 on Nociceptin receptor [5] came out at 129 nM. The Activity stood at 124% on Nociceptin receptor [8] and 23% in the test with Cavia porcellus [7].

Regarding `COc1ccc([C@]2(CNC(C)=O)C[C@H]3CC[C@@H](C2)N3C(c2ccccc2Cl)c2ccccc2Cl)cc1`, the Ki stood at 118 nM on Nociceptin receptor [1] and 2410 nM on Mu-type opioid receptor.

As for `O=C1CCCN1C[C@@]1(c2ccccc2)C[C@H]2CC[C@@H](C1)N2C(c1ccccc1Cl)c1ccccc1Cl`, at Nociceptin receptor [1], the affinity, expressed as Ki, was 68 nM.

`CN(C)C[C@@]1(c2ccccn2)C[C@H]2CC[C@@H](C1)N2C(c1ccccc1Cl)c1ccccc1Cl`: the Ki on Nociceptin receptor [1] is 7 nM; on Mu-type opioid receptor, 785 nM. In the test filed under Homo sapiens [2], this molecule came in with a fold change (FC) of 75. Moreover, the EC50 on Nociceptin receptor [5] is 156 nM.

On to `COc1ccc([C@]2(CNC(C)=O)C[C@H]3CC[C@@H](C2)N3C(c2ccccc2Cl)c2ccccc2Cl)nc1`, for which the Ki at Nociceptin receptor [1] came to 62 nM; at Mu-type opioid receptor, 3450 nM.

On to `Clc1ccccc1C(c1ccccc1Cl)N1[C@@H]2CC[C@H]1C[C@@](Cc1ccccc1)(CN1CCCC1)C2`, for which, at Nociceptin receptor [1], the Ki came to 116 nM.

`CC(=O)NC[C@@]1(C2CCCCN2)C[C@H]2CC[C@@H](C1)N2C(c1ccccc1Cl)c1ccccc1Cl` (stereo not given in full) displayed a Ki at Nociceptin receptor [1] of 27 nM.

`Fc1ccc(C[C@]2(CN3CCCC3)C[C@H]3CC[C@@H](C2)N3C(c2ccccc2Cl)c2ccccc2Cl)cc1`: the inhibitory constant (Ki) on Nociceptin receptor [1] was 58 nM.

Turning to `Cc1ccc2c(c1)[C@]1(CN2)C[C@H]2CC[C@@H](C1)N2C(c1ccccc1Cl)c1ccccc1Cl`, the values for the Ki on Nociceptin receptor [1] and at Mu-type opioid receptor were 74 nM and 998 nM, respectively.

On Nociceptin receptor [1], `NC[C@@]1(c2cccc(F)n2)C[C@H]2CC[C@@H](C1)N2C(c1ccccc1Cl)c1ccccc1Cl` had a Ki of 29 nM.

Values taken from ChEMBL document CHEMBL1152183, “Structure-activity relationships of 3-substituted N-benzhydryl-nortropane analogs as nociceptin receptor ligands for the treatment of cough” (Bioorg Med Chem Lett, 2008).
